Screening results (PubChem BioAssay)
CR mimetic SO – lowers age-related superoxide in aged yeast cells; S. cerevisiae aged cells, superoxide DHE fluorescence; stronger effect = lower value; AID 2690; superoxide response (% of plate mean), % at 10 µM; 330,000 compounds, 0.18% hits;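 active = superoxide response under a set limit, about three screen SD below normal, cut at about 65% in these data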;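 note: yeast aged for seven days with compound at 30 °C before DHE staining; 100% = average MFI of all compound-treated wells on the plate with controls excluded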
proCasp7 act – counter-screen for procaspase-3 activators: activators of human procaspase-7; recombinant procaspase-7, Ac-DEVD-pNA absorbance 405 nm; D23A/D198A/D206A triple mutant, cannot self-cleave; scale: DMSO 0, 5 µM enzyme 100; activation, % at 8.5 µM; 330,000 compounds, 0.093% hits; AID 463210;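 active = percent activation above the screen-wide mean plus 3 SD, cut at about 25% in these data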
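System: Procaspase-7 triple mutant (PC-7 D3A); measure: % activation from two-timepoint absorbance difference, scaled to controls; times: 1 h compound preincubation, 2 h substrate cleavage, 25 °C; also added: Ac-DEVD-pNA substrate, 400 µM as added; measured by: Epi-absorbance of released pNA at 405 nm, two timepoints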
procasp3 activ – procaspase-3 (human) activation; P42574; recombinant procaspase-3 D3A, Ac-DEVD-pNA absorbance 405 nm; activation, % at 8.5 µM; 330,000 compounds, 0.11% hits;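 active = activation above the mean of all tested compounds plus 3 SD, cut at about 21% in these data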;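 note: 0% = DMSO alone and 100% = DMSO wells spiked with extra 5 µM PC-3 D3A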
Target sequence (P42574 whole entry D9A/D28A/D175A): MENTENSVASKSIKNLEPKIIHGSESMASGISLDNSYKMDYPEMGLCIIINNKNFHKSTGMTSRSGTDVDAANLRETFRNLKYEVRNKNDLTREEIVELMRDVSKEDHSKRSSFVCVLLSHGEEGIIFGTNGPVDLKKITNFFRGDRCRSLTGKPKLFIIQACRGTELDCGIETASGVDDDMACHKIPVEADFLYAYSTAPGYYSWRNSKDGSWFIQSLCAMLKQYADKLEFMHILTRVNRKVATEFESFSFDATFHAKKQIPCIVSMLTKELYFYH
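System: Procaspase-3 D3A mutant. Medium: Zinc-free 300 mM NaCl, 50 mM HEPES, 0.01% Triton X-100. Schedule: 1 h preincubation plus 2 h reaction at 25 °C. Measured by: 405 nm absorbance of p-nitroaniline, reads at 0 and 120 min. Read-out: percent activation relative to control range.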
ASAP1 inh – inhibitors of human ASAP1 ArfGAP activity; inhibition, % at 16.5 µM; 360,000 compounds, 0.19% hits; Q9ULH1; ASAP1-stimulated ARF1 GTP hydrolysis, GDP FP detection; in the data active = inhibition above about 25%;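 note: 0% = vehicle with enzyme and substrate and 100% = no enzyme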
Target sequence (Q9ULH1 325-724 limits assumed): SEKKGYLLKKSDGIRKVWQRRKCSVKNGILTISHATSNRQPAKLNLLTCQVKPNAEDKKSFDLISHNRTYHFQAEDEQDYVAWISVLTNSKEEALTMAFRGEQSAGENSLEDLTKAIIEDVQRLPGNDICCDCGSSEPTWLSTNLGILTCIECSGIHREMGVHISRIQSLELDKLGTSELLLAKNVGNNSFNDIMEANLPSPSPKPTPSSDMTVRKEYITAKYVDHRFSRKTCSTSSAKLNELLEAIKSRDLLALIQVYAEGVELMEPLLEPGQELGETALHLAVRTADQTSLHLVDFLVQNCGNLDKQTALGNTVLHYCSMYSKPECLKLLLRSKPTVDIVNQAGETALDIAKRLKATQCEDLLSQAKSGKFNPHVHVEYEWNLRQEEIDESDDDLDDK
LANA-H2A inh – blocks KSHV LANA binding to histone H2A/H2B; AID 2629; inhibition, % (test concentration not listed); Q9QR71; 320,000 compounds, 0.6% hits; cell-free LANA-H2A/H2B peptide, fluorescence polarization; in the data active = inhibition mostly above about 10%, no sharp cut-off; inactive = mostly below about 6.7%
ARFGAP1 inhibitor – rat ARFGAP1 inhibition; inhibition, % at 16.5 µM; AID 651572; Q62848; Arfgap1-stimulated ARF1 GTP hydrolysis, GDP FP detection; 360,000 compounds, 0.26% hits;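 active = inhibition above a per-plate limit, mean inhibition of low control wells plus 3 SD, cut at about 25% in these data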;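 note: 0% = DMSO wells with enzyme and 100% = wells lacking Arfgap1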
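system = rat Arfgap1 catalytic domain, aa 1-136 | technique = FP, GDP Alexa 633 tracer displaced from anti-GDP antibody, 620/688 nm | compound = one concentration, 16.5 µM, DMSO 1.26% | medium = HEPES-based buffer, pH 7.5 | timing = compound-enzyme preincubation 20 min, reaction 120 min, detection 60 min, 25 °C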
ASAP1 GAP conf – confirmation of human ASAP1 inhibitors; shares compounds with ASAP1 inh; ASAP1-stimulated Arf1 GTPase, GDP fluorescence polarization; inhibition, % at 16.5 µM; 620 compounds, 37% hits;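 active = mean inhibition over triplicates exceeds the hit threshold derived for the earlier primary screening run, cut at about 25% in these data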
ARFGAP1 inh conf – rat ARFGAP1 inhibition, confirmed; AID 651608; 890 compounds, 30% hits; ARFGAP1-stimulated ARF1 GTP hydrolysis, GDP tracer FP; inhibition, % at 16.5 µM; shares compounds with ARFGAP1 inhibitor;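 active = average inhibition over triplicates above the hit cutoff set in the earlier primary screen, cut at about 25% in these data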;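 note: 0% = Arfgap1 plus ARF1-GTP with DMSO and 100% = wells lacking Arfgap1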
The depositor's hits bear a star; nt = not tested or not shown; + = active, no number. A selection: hits, their analogues and other compounds. The true share with any hit is near 1.2%.

SMILES	CR mimetic SO	proCasp7 act	procasp3 activ	ASAP1 inh	LANA-H2A inh	ARFGAP1 inhibitor	ASAP1 GAP conf	ARFGAP1 inh conf
O=C(/C=C/c1ccco1)Nc1ccc(-c2nc3ccccc3[nH]2)cc1	117	7	-2	28*	4	88*	71*	139*
COc1ccc(/C=C2\Oc3cc(OCC(N)=O)ccc3C2=O)cc1OC	115	-8	-7	35*	2	32*	47*	45*
Cc1cc2oc3ccc(NCCCn4ccnc4)cc3c(=O)c2cc1C	108	-18	-10	79*	3	115*	127*	+
N#Cc1ccc(OCCCN2CCC(C(O)(c3ccccc3)c3ccccc3)CC2)cc1	nt	nt	nt	25*	nt	-6	-3	nt
COc1ccc(C(=O)NC(=S)NNC(=O)c2cnccn2)cc1	75	-11	-2	10	-4	17	nt	nt
CN1\C(=C/C=C/C=C/C=[N+](C)C)C(C)(C)c2ccccc21	nt	nt	nt	55*	nt	47*	41*	37*
COc1ccc(N)cc1NC(=O)CN1CCCC1	98	-16	4	-15	3	2	nt	nt
O=C(NCc1ccccc1)NC1(C(=O)N2CCN3CCCC3C2)CCCCC1 (stereo not drawn)	99	-1	6	-7	-2	6	nt	nt
O=C1N=C(N2CCOCC2)S/C1=C/c1ccc(-c2ccc(F)cc2)o1	104	-12	-14	33*	-5	30*	58*	49*
CC(C)(C)NC(=O)CCN(/N=C/c1ccccc1O)C1=NS(=O)(=O)c2ccccc21	96	17	13	-1	-1	0	nt	nt
COc1cccc(CN2CC(C(=O)NCCc3cn4cccnc4n3)CCC2=O)c1 (stereo not drawn)	nt	nt	nt	-5	nt	-8	nt	nt
Cc1ccc(-c2ccc(/C=C3\SC(N4CCOCC4)=NC3=O)o2)cc1	108	-27	-25	49*	-7	37*	116*	87*
CC(=O)Nc1ccc(NC(=O)c2ccc(-c3ccc([N+](=O)[O-])cc3)o2)cc1	75	-8	-5	130*	1	62*	164*	+
COc1cc2c3nnc(-c4ccc(F)cc4)c-3cn(Cc3ccccc3)c2cc1OC	94	11	1	79*	9	36*	60*	29*
COc1ccc(OC)c(C=NNC(=O)NN=Cc2cc(OC)ccc2OC)c1	nt	nt	nt	42*	nt	57*	96*	92*
Cc1cc(=O)c(C(=O)Nc2cccc(C(=O)NC3CC3)c2)nn1-c1ccccc1	nt	nt	nt	-18	nt	-13	nt	nt
O=C(NC(c1ccc(-c2ccccc2)cc1)c1cnccn1)C1CCN(Cc2ccc3c(c2)OCO3)CC1 (stereo not drawn)	nt	nt	nt	-7	nt	-4	nt	nt
CC1=CC2=NC(=O)/C(=C\c3ccc(-c4cccc(Cl)c4)o3)C(=N)N2O1	107	-3	-4	58*	5	41*	87*	131*
O=C(NN=Cc1ccc2c(c1)OCO2)NN=Cc1ccc2c(c1)OCO2	nt	nt	nt	34*	nt	31*	72*	62*
CCN(CC)CCOC(=O)c1ccc(N/C=C(/C#N)c2nc(-c3cc4ccccc4oc3=O)cs2)cc1	95	nt	nt	72*	-2	84*	99*	134*
CN(C)CCNC(=O)c1cccc(-c2cnc3c(NC=O)cc(/C=C/c4ccccc4)cn23)c1	nt	nt	nt	42*	nt	34*	37*	45*
COc1ccc(C(=O)O)cc1S(=O)(=O)Nc1cccc(C(F)(F)F)c1	109	4	7	-6	3	-4	nt	nt
CC(NC(=O)c1sc2ccccc2c1Cl)C1CCCO1 (stereo not drawn)	85	-6	4	6	-1	13	nt	nt
O=C1c2cc(S(=O)(=O)N(CCO)CCO)ccc2-c2ccc(S(=O)(=O)N(CCO)CCO)cc21	103	-3	8	1	1	19	nt	nt
CN(C(=O)[C@H]1O[C@@H](n2cnc(C(N)=O)n2)[C@H](O)[C@@H]1O)c1ccccc1	nt	nt	nt	8	nt	16	nt	nt
SMILES	CR mimetic SO	proCasp7 act	procasp3 activ	ASAP1 inh	LANA-H2A inh	ARFGAP1 inhibitor	ASAP1 GAP conf	ARFGAP1 inh conf
Cc1[nH][nH]c(=O)c1C(c1ccc(-c2ccc(Cl)c(C(=O)O)c2)o1)c1c(C)[nH][nH]c1=O	nt	nt	nt	42*	nt	25*	11	-2
CC1=NNC(=O)C1CCC(=O)N/N=C/c1ccc(Cl)cc1Cl (stereo not drawn)	100	2	1	-7	4	-4	nt	nt
NC(=O)c1ccc(NCC2CCCO2)c([N+](=O)[O-])c1 (stereo not drawn)	96	6	9	-8	5	-1	nt	nt
COCC(=O)N1CCC(Oc2ccc(C(=O)N3CCCCCCC3)cc2)CC1	114	6	5	4	9	5	nt	nt
CC(C)OC(=O)c1ccc2ccc(-c3ccccc3)nc2c1	nt	nt	nt	1	nt	3	nt	nt
COc1ccc(C(=O)Nc2nnc(SCC(=O)Nc3ccc(NC(C)=O)cc3)s2)c(OC)c1	104	17	0	39*	0	52*	82*	122*
Cc1sc2ncnc(N3CCC(C(=O)Nc4nnc(CC(C)C)s4)CC3)c2c1C	83	4	-2	-2	5	-3	nt	nt
Cc1ccc2cc3cc(C(=O)NCc4ccc5c(c4)OCO5)oc3nc2c1	nt	nt	nt	54*	nt	68*	28*	110*
Cc1ccnc(NS(=O)(=O)c2ccc(NC(=O)C(C)(C)C)cc2)n1	99	4	-2	1	-1	-1	nt	nt
CCN(CC)CCOC(=O)c1ccc(N/C=C(/C#N)c2nc(-c3ccc(OC)cc3)cs2)cc1	83	-3	-2	48*	-14	28*	51*	55*
O=C1C(N2CCOCC2)=C(n2nnc3ccccc32)C(=O)c2ccccc21	139	-7	-12	44*	1	31*	10	3
CCCCOc1cccc2c(=O)n(CC(=O)Nc3ccc4c(c3)OCCO4)ccc12	nt	nt	nt	35*	nt	25*	34*	38*
Cc1ccc(N(CC2CO2)S(=O)(=O)c2ccccc2[N+](=O)[O-])cc1 (stereo not drawn)	114	-19	13	-4	-1	4	nt	nt
CCN1CCN(Cc2ccc(NC(=O)c3cccc(-c4ccc5nc(NC(=O)C6CC6)sc5n4)c3)cc2C(F)(F)F)CC1	nt	nt	nt	27*	nt	57*	40*	51*
O=C(NCCOc1ccccc1F)c1ccc2c(=O)n3c(nc2c1)CCC3	116	10	2	0	-2	-3	nt	nt
